VIM-2 inh – inhibitors of Pseudomonas aeruginosa VIM-2 metallo-beta-lactamase; purified VIM-2, nitrocefin hydrolysis, epi-absorbance fluorescence; AID 1527; 290,000 compounds, 0.89% hits; inhibition, % at 5.6 µM;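 active means inhibition above the mean of all tested compounds plus 3 SD, cutoff set per screening run, cut at about 7.5% in these data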;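 further: red hydrolysis product quenches plate fluorescence so inhibitors raise well fluorescence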
Yeast superoxide – yeast age-related superoxide inhibition as caloric restriction mimetic. S. cerevisiae aged cells, superoxide DHE fluorescence; hits give low values. superoxide response (% of plate mean), % at 10 µM. 330,000 compounds, 0.18% hits. AID 2690;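 active means superoxide response under a set limit, about three screen SD below normal, cut at about 65% in these data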;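 further: yeast aged for seven days with compound at 30 °C before DHE staining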
PvdQ inh – P. aeruginosa PvdQ acylase inhibition; purified PvdQ acylase, fluorescence plate reader; inhibition, % at 10 µM; 340,000 compounds, 0.063% hits; AID 488965; in the data active means inhibition above about 30%, passing the limit was not always enough
IMP-1 inhibitor – blocks Pseudomonas aeruginosa IMP-1 metallo-beta-lactamase; inhibition, % at 5.6 µM; purified IMP-1, nitrocefin hydrolysis, epi-absorbance fluorescence; 290,000 compounds, 0.45% hits;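 active means inhibition above the mean plus 3 SD of all compounds in the same screening run, cut at about 4.5% in these data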
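assay system = purified recombinant IMP-1 metallo-beta-lactamase enzyme | schedule = 15 min preincubation plus 25 min reaction at 25 °C | signal = Epi-absorbance fluorescence, 480 nm excitation, 530 nm emission | read-out basis = percent inhibition from optical density relative to buffer-blank wells | controls = IMP-1 with DMSO as 0%, enzyme-free DMSO as 100%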
PHOSPHO1 block – blocks human PHOSPHO1 phosphatase activity; Q8TCT1; recombinant PHOSPHO1, absorbance phosphatase assay; inhibition, % at 13.3 µM; 290,000 compounds, 1.1% hits; AID 1565; in the data active means inhibition above about 60%
Target sequence (Q8TCT1 whole entry, looked up): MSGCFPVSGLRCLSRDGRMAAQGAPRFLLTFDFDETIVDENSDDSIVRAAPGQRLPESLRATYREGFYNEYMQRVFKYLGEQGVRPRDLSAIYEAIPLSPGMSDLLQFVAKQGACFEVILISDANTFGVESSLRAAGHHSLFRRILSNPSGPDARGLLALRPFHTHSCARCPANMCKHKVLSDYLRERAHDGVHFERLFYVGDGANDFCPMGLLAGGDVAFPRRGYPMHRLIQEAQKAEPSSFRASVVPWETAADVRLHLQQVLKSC
Superoxide pick – confirmation of caloric restriction mimetics inhibiting yeast age-related superoxide; shares compounds with Yeast superoxide; 850 compounds, 1% hits; S. cerevisiae aging, superoxide DHE fluorescence; hits give low values; superoxide response (% of plate), % at 10 µM;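 active means superoxide signal below 65% of the plate average of sample wells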;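 further: cells aged with compound for 7 days at 30 degrees C before staining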
DHE fluor count – compound alters DHE oxidation or fluorescence in yeast; 850 tested, under 10 active; fluorescence response, % at 10 µM; S. cerevisiae BY4741, flow cytometry; hits give low values; shares compounds with Yeast superoxide;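 active means fluorescence response below 15%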;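 further: lower means stronger quenching of DHE signal or ROS scavenging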
Large screens that a line does not name were inactive (follow-up assays come after a bar, where shown). An excerpt weighted towards active compounds, which were near 2.2% of everything screened.

CCc1ccc(OCC(=O)NNCC(=O)Nc2ccc(OC)cc2)cc1	none (no result: VIM-2 inh, Yeast superoxide, IMP-1 inhibitor, PHOSPHO1 block)
COc1ccc(CCN2CC(C(=O)N(C)CCn3nc(C)cc3C)CCC2=O)cc1 (configuration not stated)	none
Nc1nc(SCc2ccc(Br)cc2)n[nH]1	Yeast superoxide 48.9 | Superoxide pick inactive | DHE fluor count inactive
CC(C)(C)NC(=O)c1ccc(NC(=O)CSc2ccccc2)cc1	none
COc1cc(C(=O)Nc2nnc(SCC(=O)NCC3CCCO3)s2)cc(OC)c1OC (configuration not stated)	none
CCN(CC)C(=O)CSc1nnc(-c2ccccc2)o1	none | Superoxide pick inactive | DHE fluor count inactive
O=c1cc2c(nn1Cc1ccc(F)cc1)-c1ccccc1CC2	Yeast superoxide 59.1 | Superoxide pick inactive | DHE fluor count inactive
Cc1ccc(NC(=O)c2ccc(C(=O)c3ccccc3)cc2)nc1	Yeast superoxide 63.4 (no result: VIM-2 inh, IMP-1 inhibitor, PHOSPHO1 block) | Superoxide pick inactive | DHE fluor count inactive
CC1CCN(S(=O)(=O)c2ccc(C(=O)Nc3nnc(C4CC4)o3)cc2)CC1	none | Superoxide pick inactive | DHE fluor count inactive
COc1ccc(S(=O)(=O)N2CC=C(C(=O)NC3CCCC3)CC2)cc1	Yeast superoxide 63.4 | Superoxide pick inactive | DHE fluor count inactive
FC(F)(F)c1nc2cc3nc4ccccc4[nH]c3cc2n1	Yeast superoxide 56.2 | Superoxide pick 54.6 | DHE fluor count inactive
Oc1oc(-c2ccccc2)nc1C=Nc1ccccc1	none
Cc1ccc2n(n1)c(=O)c(Cc1ccccc1)c([O-])[n+]2-c1ccccc1	none
O=C1c2c(O)ccc(O)c2C(=O)c2c(NCCNCCO)ccc(NCCNCCO)c21	Yeast superoxide 32.7 (no result: VIM-2 inh, IMP-1 inhibitor, PHOSPHO1 block) | Superoxide pick 45.8 | DHE fluor count 14.2
COc1ccc(OC)c(NC(=O)Cc2coc3ccc4ccccc4c23)c1	none
COc1ccc(-c2ccc(=O)n(Cc3cccc(Cl)c3)n2)cc1	Yeast superoxide 54.6 | Superoxide pick inactive | DHE fluor count inactive
COc1ccc(C2(c3ccc(OC(C)=O)cc3OC(C)=O)CC(c3ccccc3)NC(=S)N2)cc1 (configuration not stated)	Yeast superoxide 61.2 | Superoxide pick inactive | DHE fluor count inactive
CC(SCC(=O)Nc1ccccc1Br)c1nc2ccccc2c(=O)[nH]1 (configuration not stated)	none (no result: VIM-2 inh, IMP-1 inhibitor, PHOSPHO1 block)
COc1ccc2c(=O)c(C(=O)O)c(-c3ccc4c(c3)OCO4)n(C)c2c1	none
CCOC(=O)c1cc2c(c(-c3ccccc3)n1)[C@@H](CCO)N(S(=O)(=O)C(C)(C)C)C2	none (no result: VIM-2 inh, Yeast superoxide, IMP-1 inhibitor, PHOSPHO1 block)
CCn1c2ccccc2c2cc([N+](=O)[O-])ccc21	none | Superoxide pick inactive | DHE fluor count inactive
O=C(NCCCN1CCN(CCCNC(=O)c2cccc(Cl)c2)CC1)c1cccc(Cl)c1	none
CC12CCC(=O)C=C1CCC1C2C(O)CC2(C)C1CCC2(O)C(=O)COC(=O)COCC(=O)O (configuration not stated)	none (no result: VIM-2 inh, Yeast superoxide, IMP-1 inhibitor, PHOSPHO1 block)
CCC1(c2ccc(F)cc2)NC(=O)N(CC(=O)Nc2cccnc2Cl)C1=O (configuration not stated)	Yeast superoxide 63.8 (no result: VIM-2 inh, IMP-1 inhibitor, PHOSPHO1 block) | Superoxide pick inactive | DHE fluor count inactive
COc1ccccc1N1CCN(c2ccc([N+](=O)[O-])cn2)CC1	none
CC(=O)Nc1ccc(NC(=O)CSc2ccc(-c3ccc(-n4ccnc4)cc3)nn2)cc1	none (no result: VIM-2 inh, IMP-1 inhibitor, PHOSPHO1 block) | Superoxide pick inactive | DHE fluor count inactive
CCCCNC(=NCc1cccc(C(F)(F)F)c1)Nc1ccccc1	none
O=C(NN=C1CCCCCCCCCCC1)c1cccc(S(=O)(=O)N2CCOCC2)c1	none
CC(=O)c1c(-c2ccccc2)c2cc([N+](=O)[O-])ccc2[nH]c1=O	Yeast superoxide 59.4 | Superoxide pick inactive | DHE fluor count inactive
Cc1cc(NS(=O)(=O)c2ccccc2)c(C)c(Cl)c1O	none (no result: VIM-2 inh, IMP-1 inhibitor) | Superoxide pick inactive | DHE fluor count inactive
O=C(NCC1CCCN(Cc2ccc3nonc3c2)C1)c1cccc(C(F)(F)F)c1 (configuration not stated)	none
COc1cc(C(=O)N2CCN(C(=O)c3cc(-c4ccccc4)n[nH]3)CC2)cc(OC)c1OC	Yeast superoxide 63.2 | Superoxide pick inactive | DHE fluor count inactive
O=C(/C=C/c1ccc(OC2CSC2)cc1)c1ccc(Cl)cc1	Yeast superoxide 62.9 | Superoxide pick inactive | DHE fluor count inactive
OC(COCC(F)(F)C(F)(F)C(F)(F)C(F)F)Cn1c2ccc(Cl)cc2c2cc(Cl)ccc21 (configuration not stated)	none | Superoxide pick inactive | DHE fluor count inactive
Cc1cc2nc(-c3cccnc3SCC(=O)NCc3ccco3)[nH]c2cc1C	none (no result: PHOSPHO1 block)
O=C(c1ccc2[nH]ccc2c1)N1CCCC(Nc2ccccc2)C1 (configuration not stated)	none
O=C(CSc1nnc(-c2ccc(F)cc2)o1)NC1CCCCC1	none
O=C(C1CCCO1)N1CCN(c2c3c(nc4cc(-c5ccc(F)cc5)nn24)CCC3)CC1 (configuration not stated)	Yeast superoxide 63.2 | Superoxide pick inactive | DHE fluor count inactive
Cc1nn(-c2ccccc2)c(N2CCCC2)c1/C=N/Nc1ccc(S(N)(=O)=O)cc1[N+](=O)[O-]	Yeast superoxide 60.3 | Superoxide pick inactive | DHE fluor count inactive
COc1ccc2c(c1)c1nc3n(c(=O)c1n2CC(=O)Nc1ccccc1)CCCS3	none
COc1ccc(F)cc1S(=O)(=O)Nc1ccc(C)cc1	none | Superoxide pick inactive | DHE fluor count inactive
CCNC(=O)CSc1nnc(CN2CCCCCC2=O)n1-c1ccccn1	none
Cc1nnc(NC(=O)c2ccc(S(=O)(=O)N3CCCCC3C)cc2)o1 (configuration not stated)	none
CC[C@]12c3[nH]c4ccc(OC)cc4c3CCN1C(=O)C(CC(=O)NC(C)(C)C)C[C@@H]2C(=O)N1CCN(C(=O)c2ccco2)CC1 (some centres not stated)	none (no result: VIM-2 inh, IMP-1 inhibitor, PHOSPHO1 block)
Cc1ncc([N+](=O)[O-])n1CC(=O)Nc1ccc(F)c(F)c1	Yeast superoxide 52.8 | Superoxide pick inactive | DHE fluor count inactive
Oc1ccc(/C=N/Nc2cccc3cccnc23)c(O)c1	none
CCCNC(=O)CSc1nnc(-c2ccc(F)cc2)o1	none | Superoxide pick inactive | DHE fluor count inactive
Cn1c(=O)c2c(nc(CN3CCOCC3)n2CCN2CCOCC2)n(C)c1=O	Yeast superoxide 59.7 | Superoxide pick inactive | DHE fluor count inactive
CC(C)n1c2ccccc2c2cc([N+](=O)[O-])ccc21	none | Superoxide pick inactive | DHE fluor count inactive
COc1ccc(-c2c(C(=O)O)nc3ccccc3c2C(=O)O)cc1	Yeast superoxide 62.3 | Superoxide pick inactive | DHE fluor count inactive
CC(C)(C)NC(=O)c1cccc2c1-c1ccccc1C2=O	Yeast superoxide 41.8 | Superoxide pick inactive | DHE fluor count inactive
CC1CCCCN1S(=O)(=O)c1ccc(C(=O)Nc2nnc(C3CC3)o2)cc1 (configuration not stated)	none | Superoxide pick inactive | DHE fluor count inactive
O=C1NCC(c2ccccc2)C1C(=O)N/N=C\c1ccc(-c2cccc(Cl)c2Cl)o1 (configuration not stated)	none
